# Measured values: ChEMBL document CHEMBL3877264, “Quinolidene-rhodanine conjugates: Facile synthesis and biological evaluation” (Eur J Med Chem, 2017)
# Key:
# [1] = test system: Mycobacterium tuberculosis; assay: Growth inhibition of Mycobacterium bovis BCG ATCC 35743 at active stage at 1.56 ug/ml measured after 8 days by nitrate reductase dye based two fold dilution method relative to control; format: functional; conditions: BCG str. ATCC 35743, 192 h, read-out: GI
# Method in brief: (§1)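 M. bovis BCG was grown in Dubos medium and assayed in Mycobacterium pheli minimal medium (pH 6.6), with compounds from DMSO stocks. Incubation lasted 8 days for active and 12 days for dormant cultures. Viability was read by nitrate reductase at 540 nm against cell-free blanks, with vehicle set as 100% growth. Primary screen was at 30, 10 and 3 µg/ml, in triplicate, mean ± SD. MIC was taken from dose-response curves.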
# [2] = Selectivity index, ratio of GI50 for human HeLa cells to MIC for Mycobacterium tuberculosis H37Ra ATCC 25177 at dormant stage; format: toxicity, cell-based; conditions: read-out: Selectivity Index
# Method in brief: (§2)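 SI is the cell-line GI50 divided by the dormant-stage mycobacterial MIC. […] THP-1 macrophages were PMA-differentiated for 24 h.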
# [3] = test system: Mycobacterium tuberculosis; assay: Growth inhibition of Mycobacterium tuberculosis H37Ra ATCC 25177 at dormant stage at 50 ug/ml measured after 12 days by XTT dye based two fold dilution method relative to control; format: functional; conditions: H37Ra ATCC 25177, 288 h, read-out: GI
# Method in brief: (§3)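 MTB H37Ra was grown in Dubos medium, then exposed in Mycobacterium pheli minimal medium (pH 6.6) to compounds dissolved in DMSO. The assay ended on day 8 (active) or day 12 (dormant). Viable cells were measured by XTT reduction menadione assay at 470 nm, blank-corrected, relative to vehicle control. Triplicates were expressed as mean ± SD. MIC came from dose-response curves.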
# Staphylococcus aureus = assay: Growth inhibition of Staphylococcus aureus NCIM 2010 at 3 ug/ml measured after 12 hrs relative to control; format: functional; conditions: NCIM 2010, 12 h, read-out: GI
# Method in brief: (§4)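 Bacteria grown in LB at 37 °C and 180 rpm to OD 1. Compounds added to wells, then 0.1% inoculum of 1 OD culture (620 nm). Growth read as OD at 620 nm after 8 h for gram-negative and after 12 h for gram-positive strains.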
# [4] = Selectivity index, ratio of GI50 for HUVEC to MIC for Mycobacterium bovis BCG ATCC 35743 at dormant stage; conditions: pooled result: one value given for 6 cell lines, strains, targets or settings; method in brief: as §2
# [5] = test system: Mycobacterium tuberculosis; assay: Growth inhibition of Mycobacterium tuberculosis H37Ra ATCC 25177 at dormant stage at 3.13 ug/ml measured after 12 days by XTT dye based two fold dilution method relative to control; format: functional; conditions: H37Ra ATCC 25177, 288 h, read-out: GI; method in brief: as §3
# [6] = Selectivity index, ratio of GI50 for human A549 cells to MIC for Mycobacterium tuberculosis H37Ra ATCC 25177 at dormant stage; format: toxicity, cell-based; conditions: read-out: Selectivity Index; method in brief: as §2
# [7] = test system: Mycobacterium tuberculosis; assay: Growth inhibition of Mycobacterium tuberculosis H37Ra ATCC 25177 at dormant stage at 0.78 ug/ml measured after 12 days by XTT dye based two fold dilution method relative to control; format: functional; conditions: H37Ra ATCC 25177, 288 h, read-out: GI; method in brief: as §3
# [8] = test system: Mycobacterium tuberculosis; assay: Growth inhibition of Mycobacterium tuberculosis H37Ra ATCC 25177 at dormant stage measured after 12 days by XTT dye based two fold dilution method; format: functional; conditions: H37Ra ATCC 25177, 288 h; method in brief: as §3
# Bacillus subtilis [9] = assay: Growth inhibition of Bacillus subtilis NCIM 2079 at 10 ug/ml measured after 12 hrs relative to control; format: functional; conditions: NCIM 2079, 12 h, read-out: GI; method in brief: as §4
# Bacillus subtilis [10] = assay: Growth inhibition of Bacillus subtilis NCIM 2079 at 30 ug/ml measured after 12 hrs relative to control; format: functional; conditions: NCIM 2079, 12 h, read-out: GI; method in brief: as §4
# [11] = Cytotoxicity against human HeLa cells at 100 ug/ml assessed as growth inhibition measured after 48 hrs by MTT assay relative to control; format: toxicity, cell-based; conditions: read-out: GI
# [12] = test system: Mycobacterium tuberculosis; assay: Growth inhibition of Mycobacterium tuberculosis H37Ra ATCC 25177 at active stage at 0.78 ug/ml measured after 8 days by XTT dye based two fold dilution method relative to control; format: functional; conditions: H37Ra ATCC 25177, 192 h, read-out: GI; method in brief: as §3
# [13] = test system: Mycobacterium tuberculosis; assay: Growth inhibition of Mycobacterium tuberculosis H37Ra ATCC 25177 at active stage at 3.13 ug/ml measured after 8 days by XTT dye based two fold dilution method relative to control; format: functional; conditions: H37Ra ATCC 25177, 192 h, read-out: GI; method in brief: as §3
# [14] = test system: Mycobacterium tuberculosis; assay: Growth inhibition of Mycobacterium bovis BCG ATCC 35743 at dormant stage measured after 12 days by nitrate reductase dye based two fold dilution method; format: functional; conditions: BCG str. ATCC 35743, 288 h; method in brief: as §1
# [15] = test system: Mycobacterium tuberculosis; assay: Growth inhibition of Mycobacterium bovis BCG ATCC 35743 at active stage at 3.13 ug/ml measured after 8 days by nitrate reductase dye based two fold dilution method relative to control; format: functional; conditions: BCG str. ATCC 35743, 192 h, read-out: GI; method in brief: as §1
# [16] = test system: Mycobacterium tuberculosis; assay: Growth inhibition of Mycobacterium tuberculosis H37Ra ATCC 25177 at dormant stage at 6.25 ug/ml measured after 12 days by XTT dye based two fold dilution method relative to control; format: functional; conditions: H37Ra ATCC 25177, 288 h, read-out: GI; method in brief: as §3
# [17] = test system: Mycobacterium tuberculosis; assay: Growth inhibition of Mycobacterium bovis BCG ATCC 35743 at active stage at 25 ug/ml measured after 8 days by nitrate reductase dye based two fold dilution method relative to control; format: functional; conditions: BCG str. ATCC 35743, 192 h, read-out: GI; method in brief: as §1
# [18] = test system: Mycobacterium tuberculosis; assay: Growth inhibition of Mycobacterium bovis BCG ATCC 35743 at dormant stage at 3 ug/ml measured after 12 days by nitrate reductase dye based two fold dilution method relative to control; format: functional; conditions: BCG str. ATCC 35743, 288 h, read-out: GI; method in brief: as §1
# [19] = Selectivity index, ratio of GI50 for […]-differentiated human THP1 cells to MIC for Mycobacterium tuberculosis H37Ra ATCC 25177 at dormant stage; format: toxicity, cell-based, THP-1; conditions: read-out: Selectivity Index; method in brief: as §2
# Bacillus subtilis [20] = assay: Antibacterial activity against Bacillus subtilis NCIM 2079 measured after 12 hrs; format: functional; conditions: NCIM 2079, 12 h; method in brief: as §4
# Escherichia coli [21] = assay: Growth inhibition of Escherichia coli NCIM 2688 at 30 ug/ml measured after 8 hrs relative to control; format: functional; conditions: NCIM 2688, 8 h, read-out: GI; method in brief: as §4
# [22] = test system: Mycobacterium tuberculosis; assay: Growth inhibition of Mycobacterium bovis BCG ATCC 35743 at dormant stage at 10 ug/ml measured after 12 days by nitrate reductase dye based two fold dilution method relative to control; format: functional; conditions: BCG str. ATCC 35743, 288 h, read-out: GI; method in brief: as §1
# Escherichia coli [23] = assay: Antibacterial activity against Escherichia coli NCIM 2688 measured after 8 hrs; format: functional; conditions: NCIM 2688, 8 h; method in brief: as §4
# Escherichia coli [24] = assay: Growth inhibition of Escherichia coli NCIM 2688 at 3 ug/ml measured after 8 hrs relative to control; format: functional; conditions: NCIM 2688, 8 h, read-out: GI; method in brief: as §4
# Escherichia coli [25] = assay: Growth inhibition of Escherichia coli NCIM 2688 at 10 ug/ml measured after 8 hrs relative to control; format: functional; conditions: NCIM 2688, 8 h, read-out: GI; method in brief: as §4
# [26] = test system: Mycobacterium tuberculosis; assay: Growth inhibition of Mycobacterium tuberculosis H37Ra ATCC 25177 at active stage at 25 ug/ml measured after 8 days by XTT dye based two fold dilution method relative to control; format: functional; conditions: H37Ra ATCC 25177, 192 h, read-out: GI; method in brief: as §3
# [27] = test system: Mycobacterium tuberculosis; assay: Growth inhibition of Mycobacterium tuberculosis H37Ra ATCC 25177 at active stage at 12.5 ug/ml measured after 8 days by XTT dye based two fold dilution method relative to control; format: functional; conditions: H37Ra ATCC 25177, 192 h, read-out: GI
# Pseudomonas fluorescens = assay: Growth inhibition of Pseudomonas fluorescens NCIM 2036 at 3 ug/ml measured after 8 hrs relative to control; format: functional; conditions: NCIM 2036, 8 h, read-out: GI; method in brief: as §4
# [28] = Cytotoxicity against primary HUVEC measured after 48 hrs by MTT assay; format: toxicity, cell-based; conditions: human
Compound,inhibition of growth at 1.56 µg/mL [1],inhibition of growth at 50 µg/mL [3],inhibition of growth at 3 µg/mL (Staphylococcus aureus),Selectivity Index [4],inhibition of growth at 3.13 µg/mL [5],inhibition of growth at 0.78 µg/mL [7],IC50 [8],IC90 [8],inhibition of growth at 10 µg/mL (Bacillus subtilis [9]),inhibition of growth at 30 µg/mL (Bacillus subtilis [10]),"inhibition at 48 h, 100 ug/ml [11]",inhibition of growth at 0.78 µg/mL [12],inhibition of growth at 3.13 µg/mL [13],inhibition of growth at 3.13 µg/mL [15],inhibition of growth at 6.25 µg/mL [16],inhibition of growth at 25 µg/mL [17],inhibition of growth at 3 µg/mL [18],MIC (Bacillus subtilis [20]),inhibition of growth at 30 µg/mL (Escherichia coli [21]),inhibition of growth at 10 µg/mL [22],further results
O=C1NC(=S)S/C1=C\c1cc2cc(Cl)ccc2nc1Cl,86.2%,86.4%,101%,43.7,42.4%,-27.1%,2.2 µg/mL,6.3 µg/mL,92.5%,101%,45.5%,24.1%,81.1%,98.9%,89.5%,99.9%,99.8%,9.33 µg/mL,92.8%,99.6%,selectivity ratio [2]: 15.6; selectivity ratio [6]: 15.6; IC50 [14]: 1.3 µg/mL; IC90 [14]: 2.2 µg/mL; selectivity ratio [19]: 15.6; MIC (Escherichia coli [23]): 2.44 µg/mL; inhibition of growth at 3 µg/mL (Escherichia coli [24]): 106%; inhibition of growth at 10 µg/mL (Escherichia coli [25]): 109%; inhibition of growth at 25 µg/mL [26]: 100%; inhibition of growth at 12.5 µg/mL [27]: 99.3%; inhibition of growth at 3 µg/mL (Pseudomonas fluorescens): 95.6%; GI50 at 48 h [28]: > 100 µg/mL
COc1ccc2cc(/C=C3\SC(=S)NC3=O)c(Cl)nc2c1,-36.6%,104%,9.19%,60.2,36.4%,-29.8%,10 µg/mL,> 30 µg/mL,-8.32%,8.36%,30.1%,16.8%,8.88%,91.5%,23.2%,98.4%,-7.94%,> 30 µg/mL,35.5%,27.9%,MIC (Escherichia coli [23]): > 30 µg/mL; inhibition of growth at 3 µg/mL (Escherichia coli [24]): 26.4%; inhibition of growth at 10 µg/mL (Escherichia coli [25]): 39.4%; inhibition of growth at 25 µg/mL [26]: 109%; inhibition of growth at 12.5 µg/mL [27]: 83.1%; inhibition of growth at 3 µg/mL (Pseudomonas fluorescens): 0.629%; GI50 at 48 h [28]: > 100 µg/mL
